Test [1] relates to Chrysosporium keratinophilum. In words: Antimicrobial activity against Chrysosporium keratinophilum at 100 ug/mL after 72 hrs by well plate method. It is filed as functional. The note with it: read-out: IZ. A digest of the protocol: (§1)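 Antifungal well-plate assay on Sabouraud dextrose agar using a 72 h old broth culture of the fungal strain. Wells were filled with compound dissolved in DMSO (100 or 50), and the zone of inhibition around each well was measured. […] served as reference.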

Test [2] deals with Escherichia coli. In words: Antimicrobial activity against Escherichia coli at 50 ug/mL after 24 hrs by well plate method. The note with it: read-out: IZ. It is filed as functional. The gist of the method:
(§2)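 Agar well diffusion in nutrient agar. About 1 cm³ of a 24 h broth culture was placed in sterile dishes, and molten agar at 45 °C was poured over it and set. 6 mm wells were bored and filled with compound in DMSO (100 or 50). Plates were incubated 24 h at 37 °C, and the inhibition zone was read in mm. Duplicate runs, with standard deviation; amoxicillin as reference.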

Test [3] has as its system Staphylococcus aureus. Briefly: Antimicrobial activity against Staphylococcus aureus at 100 ug/mL after 24 hrs by well plate method. In kind it is functional. As to conditions: read-out: IZ. A digest of the protocol:
as §2

In test [4] the test system is Chrysosporium keratinophilum. In words: Antimicrobial activity against Chrysosporium keratinophilum at 50 ug/mL after 72 hrs by well plate method. It is filed as functional. The note with it: read-out: IZ. A digest of the protocol:
as §1

Test [5] deals with Candida albicans. Briefly: Antimicrobial activity against Candida albicans at 100 ug/mL after 72 hrs by well plate method. It is filed as functional. The note with it: read-out: IZ. The gist of the method: as §1
The test system of test [6] is Candida albicans. Briefly: Antimicrobial activity against Candida albicans at 50 ug/mL after 72 hrs by well plate method. It is filed as functional. The note with it: read-out: IZ. The gist of the method: as §1
In test [7] the test system is Nannizzia gypsea. In words: Antimicrobial activity against Microsporum gypseum at 100 ug/mL after 72 hrs by well plate method. In kind it is functional. The note with it: read-out: IZ. The gist of the method: as §1
Test [8] concerns Nannizzia gypsea. In words: Antimicrobial activity against Microsporum gypseum at 50 ug/mL after 72 hrs by well plate method. In kind it is functional. The note with it: read-out: IZ. A digest of the protocol:
as §1

The subject of test [9] is Aspergillus flavus. Briefly: Antimicrobial activity against Aspergillus flavus at 100 ug/mL after 72 hrs by well plate method. As to conditions: read-out: IZ. It is filed as functional.
Test [10] concerns Aspergillus flavus. Briefly: Antimicrobial activity against Aspergillus flavus at 50 ug/mL after 72 hrs by well plate method. It is filed as functional. The note with it: read-out: IZ.
For test [11], the system named is Staphylococcus aureus. In words: Antimicrobial activity against Staphylococcus aureus at 50 ug/mL after 24 hrs by well plate method. In kind it is functional. As to conditions: read-out: IZ. The gist of the method:
as §2

Test [12] deals with Bacillus subtilis. In words: Antimicrobial activity against Bacillus subtilis at 100 ug/mL after 24 hrs by well plate method. It is filed as functional. As to conditions: read-out: IZ. A digest of the protocol:
as §2

For test [13], the system named is Bacillus subtilis. Briefly: Antimicrobial activity against Bacillus subtilis at 50 ug/mL after 24 hrs by well plate method. It is filed as functional. The note with it: read-out: IZ. A digest of the protocol: as §2
Test [14] concerns Salmonella typhi. Briefly: Antimicrobial activity against Salmonella typhi at 50 ug/mL after 24 hrs by well plate method. In kind it is functional, Salmonella enterica subsp. enterica serovar Typhi. As to conditions: Salmonella enterica, read-out: IZ. The gist of the method:
(§3)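 Agar well diffusion in nutrient agar: about 1 cm³ of a 24 h broth culture placed in a sterile dish, molten agar at 45 °C poured over it and allowed to set. 6 mm holes cut with a sterile cork borer and filled with compound solution in DMSO. Incubated 24 h at 37 °C; inhibition zone diameter read in mm. Run in duplicate, standard deviation calculated.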

Test [15] has as its system Salmonella typhi. Briefly: Antimicrobial activity against Salmonella typhi at 100 ug/mL after 24 hrs by well plate method. It is filed as functional, Salmonella enterica subsp. enterica serovar Typhi. As to conditions: Salmonella enterica, read-out: IZ. A digest of the protocol:
as §3

Test [16] relates to Escherichia coli. Briefly: Antimicrobial activity against Escherichia coli at 100 ug/mL after 24 hrs by well plate method. As to conditions: read-out: IZ. It is filed as functional. A digest of the protocol: as §2

With `Cc1nnc(Cc2nn(Cc3ccc(Cl)nc3)c(=O)c3ccccc23)o1`, the zone of inhibition at 100 µg/mL was 0 mm in [1]; 1.5 mm in the test with Staphylococcus aureus [3]; 3.5 mm in the test with Candida albicans [5]; 2 mm in the test on Nannizzia gypsea [7]; 5 mm with Aspergillus flavus [9]; 0 mm in the test with Bacillus subtilis [12]. For the same compound, the zone of inhibition at 100 µg/mL in the test with Salmonella typhi [15] stood at 2.5 mm; in the test on Escherichia coli [16], 3.5 mm. The zone of inhibition at 50 µg/mL stood at 1.5 mm with Escherichia coli [2]; 0 mm in [4]; 1 mm in the test on Candida albicans [6]; 0 mm in the test with Nannizzia gypsea [8]; 1 mm in the test on Aspergillus flavus [10]; 0 mm in the test with Staphylococcus aureus [11]. In addition, the results for the zone of inhibition at 50 µg/mL in the test with Bacillus subtilis [13] and with Salmonella typhi [14] were 0 mm and 1 mm, respectively.
For `O=c1c2ccccc2c(Cc2nnc(C(F)(F)F)o2)nn1Cc1ccc(Cl)nc1`, the zone of inhibition at 100 µg/mL in test [1] was determined as 4.5 mm; in the test with Staphylococcus aureus [3] it was 6 mm; in the test on Candida albicans [5], 4.5 mm; with Nannizzia gypsea [7], 5 mm; in the test on Aspergillus flavus [9], 2.5 mm; in the test with Bacillus subtilis [12], 2 mm. Further, the zone of inhibition at 100 µg/mL with Salmonella typhi [15] came out at 7 mm; in the test on Escherichia coli [16], 8 mm. Moreover, the zone of inhibition at 50 µg/mL in the test on Escherichia coli [2] was 6 mm; in test [4], 1 mm; in the test with Candida albicans [6] it was 1.5 mm; in the test with Nannizzia gypsea [8] it was 3 mm; with Aspergillus flavus [10], 0 mm; in the test with Staphylococcus aureus [11], 3.5 mm. The values for the zone of inhibition at 50 µg/mL with Bacillus subtilis [13] and in the test on Salmonella typhi [14] were 0 mm and 4 mm, respectively.
With `O=c1c2ccccc2c(Cc2nnc(C3CC3)o2)nn1Cc1ccc(Cl)nc1`, the zone of inhibition at 100 µg/mL in test [1] was 2.5 mm; in the test on Staphylococcus aureus [3], 4.5 mm; in the test on Candida albicans [5], 8.5 mm; in the test with Nannizzia gypsea [7], 7.5 mm; in the test with Aspergillus flavus [9], 5 mm; in the test on Bacillus subtilis [12], 6.5 mm. In addition, the zone of inhibition at 100 µg/mL is 6 mm with Salmonella typhi [15] and 11.5 mm in the test on Escherichia coli [16]. For the same compound, the zone of inhibition at 50 µg/mL with Escherichia coli [2] was determined as 7 mm; in [4], 0.5 mm; in the test on Candida albicans [6], 5.5 mm; in the test on Nannizzia gypsea [8], 4.5 mm; in the test with Aspergillus flavus [10], 2.5 mm; in the test with Staphylococcus aureus [11], 1 mm. Besides, the results for the zone of inhibition at 50 µg/mL in the test with Bacillus subtilis [13] and in the test with Salmonella typhi [14] were 4 mm and 3 mm, respectively.
For `CC1(C)S[C@@H]2[C@H](NC(=O)[C@H](N)c3ccc(O)cc3)C(=O)N2[C@H]1C(=O)O` [AMOXICILLIN], the zone of inhibition at 50 µg/mL turned out to be 15 mm with Escherichia coli [2], 12.5 mm in the test with Staphylococcus aureus [11], 10.5 mm with Bacillus subtilis [13] and 12 mm in the test on Salmonella typhi [14]. Besides, the zone of inhibition at 100 µg/mL was 16.5 mm in the test on Staphylococcus aureus [3], 14.5 mm in the test on Bacillus subtilis [12], 20.5 mm with Salmonella typhi [15] and 18.5 mm with Escherichia coli [16].
Take `Cc1ncc([N+](=O)[O-])n1CCO` [METRONIDAZOLE]: the zone of inhibition at 100 µg/mL was 14 mm in test [1], 19.5 mm with Candida albicans [5], 17 mm in the test on Nannizzia gypsea [7] and 17.5 mm in the test on Aspergillus flavus [9]. Also, the zone of inhibition at 50 µg/mL in [4] stood at 11 mm; in the test on Candida albicans [6] it was 15 mm; in the test on Nannizzia gypsea [8], 14 mm; with Aspergillus flavus [10], 13.5 mm.

Source of the values: ChEMBL document CHEMBL1275303, “Synthesis and antimicrobial activity of 2-substituted [4-(1,3,4-oxadiazol-2-yl methyl)] phthalazin-1(2H)-one derivatives” (2010).
